Converted amounts (≈) assume the structure as drawn.
Legend:
Pseudomonas aeruginosa [1] = assay: Antibacterial activity against 10^4 CFU Pseudomonas aeruginosa 09-32 after 18 hrs by CLSI agar dilution method; format: functional; conditions: 09-32, 18 h
Enterococcus faecalis [2] = assay: Antibacterial activity against 10^4 CFU Enterococcus faecalis 08-10 after 18 hrs by CLSI agar dilution method; format: functional; conditions: 08-10, 18 h
Enterococcus faecium [3] = assay: Antibacterial activity against 10^4 CFU Enterococcus faecium 08-2 after 18 hrs by CLSI agar dilution method; format: functional; conditions: 08-2, 18 h
Klebsiella pneumoniae [4] = assay: Antibacterial activity against 10^4 CFU Klebsiella pneumoniae 09-22 after 18 hrs by CLSI agar dilution method; format: functional; conditions: 09-22, 18 h
Escherichia coli [5] = assay: Antibacterial activity against 10^4 CFU Escherichia coli 08-21 after 18 hrs by CLSI agar dilution method; format: functional; conditions: 08-21, 18 h
Staphylococcus aureus [6] = assay: Antibacterial activity against 10^4 CFU Staphylococcus aureus ATCC 25923 after 18 hrs by CLSI agar dilution method; format: functional; conditions: ATCC 25923, 18 h
[7] = Cytotoxicity against MDCK cells after 48 hrs by CPE assay; format: cell-based, Canis lupus familiaris; conditions: dog
Procedure, shortened: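 MDCK cells kept in Minimum Essential Medium with Earle's salt plus 10% fetal bovine serum at 37 °C, 5% CO₂. […] Medium then replaced by assay medium with or without compound. After 48 h exposure, viability read by CPE assay. CC₅₀ calculated by Reed–Muench analysis.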

[8] = tested on: Staphylococcus epidermidis; assay: Antibacterial activity against 10^4 CFU methicillin-sensitive Staphylococcus epidermidis 09-6 after 18 hrs by CLSI agar dilution method; format: functional; conditions: 09-6, 18 h
Klebsiella pneumoniae [9] = assay: Antibacterial activity against 10^4 CFU Klebsiella pneumoniae 09-23 after 18 hrs by CLSI agar dilution method; format: functional; conditions: 09-23, 18 h
Enterococcus faecium [10] = assay: Antibacterial activity against 10^4 CFU Enterococcus faecium 06-7 after 18 hrs by CLSI agar dilution method; format: functional; conditions: 06-7, 18 h
Pseudomonas aeruginosa [11] = assay: Antibacterial activity against 10^4 CFU Pseudomonas aeruginosa ATCC 27853 after 18 hrs by CLSI agar dilution method; format: functional; conditions: ATCC 27853, 18 h
Staphylococcus aureus [12] = assay: Antibacterial activity against 10^4 CFU methicillin-resistant Staphylococcus aureus 08-1 after 18 hrs by CLSI agar dilution method; format: functional; conditions: 08-1, 18 h
Escherichia coli [13] = assay: Antibacterial activity against 10^4 CFU Escherichia coli ATCC 25922 after 18 hrs by CLSI agar dilution method; format: functional; conditions: ATCC 25922, 18 h
Staphylococcus aureus [14] = assay: Antibacterial activity against 10^4 CFU methicillin-sensitive Staphylococcus aureus 08-1 after 18 hrs by CLSI agar dilution method; format: functional; conditions: 08-1, 18 h
Streptococcus pneumoniae = assay: Antibacterial activity against 10^4 CFU Streptococcus pneumoniae 08-4 after 18 hrs by CLSI agar dilution method; format: functional; conditions: 08-4, 18 h
Enterococcus faecalis [15] = assay: Antibacterial activity against 10^4 CFU Enterococcus faecalis 08-12 after 18 hrs by CLSI agar dilution method; format: functional; conditions: 08-12, 18 h
[16] = tested on: Staphylococcus epidermidis; assay: Antibacterial activity against 10^4 CFU methicillin-resistant Staphylococcus epidermidis 09-2 after 18 hrs by CLSI agar dilution method; format: functional; conditions: 09-2, 18 h

SMILES	MIC (Pseudomonas aeruginosa [1]) [µg/mL]	MIC (Enterococcus faecalis [2]) [µg/mL]	MIC (Enterococcus faecium [3]) [µg/mL]	MIC (Klebsiella pneumoniae [4]) [µg/mL]	MIC (Escherichia coli [5]) [µg/mL]	MIC (Staphylococcus aureus [6]) [µg/mL]	CC50 at 48 h [7] [µM]	MIC [8] [µg/mL]	MIC (Klebsiella pneumoniae [9]) [µg/mL]	MIC (Enterococcus faecium [10]) [µg/mL]	MIC (Pseudomonas aeruginosa [11]) [µg/mL]	MIC (Staphylococcus aureus [12]) [µg/mL]	MIC (Escherichia coli [13]) [µg/mL]	MIC (Staphylococcus aureus [14]) [µg/mL]	MIC (Streptococcus pneumoniae) [µg/mL]	MIC (Enterococcus faecalis [15]) [µg/mL]	MIC [16] [µg/mL]
CO/N=C1\CN(c2c(F)cc3c(=O)c(C(=O)O)cn4c3c2OC[C@@H]4C)CCC1(C)N (stereo partly drawn)	128 (≈ 306 µM)	16 (≈ 38.2 µM)	> 128	2 (≈ 4.78 µM)	> 128	0.25 (≈ 0.597 µM)	1510	0.25 (≈ 0.597 µM)	> 128	> 128	8 (≈ 19.1 µM)	0.25 (≈ 0.597 µM)	128 (≈ 306 µM)	0.25 (≈ 0.597 µM)	0.25 (≈ 0.597 µM)	> 128	0.25 (≈ 0.597 µM)
CO/N=C1\CN(c2c(F)cc3c(=O)c(C(=O)O)cn(C4CC4)c3c2OC(F)F)CCC1(C)N (stereo not drawn)	2 (≈ 4.27 µM)	8 (≈ 17.1 µM)	> 128	2 (≈ 4.27 µM)	> 128	0.25 (≈ 0.534 µM)	1070	0.25 (≈ 0.534 µM)	> 128	> 128	4 (≈ 8.54 µM)	0.25 (≈ 0.534 µM)	128 (≈ 273 µM)	0.25 (≈ 0.534 µM)	0.25 (≈ 0.534 µM)	> 128	0.25 (≈ 0.534 µM)
CO/N=C1\CN(c2nc3c(cc2F)c(=O)c(C(=O)O)cn3C2CC2)CCC1(C)N (stereo not drawn)	16 (≈ 39.7 µM)	16 (≈ 39.7 µM)	64 (≈ 159 µM)	16 (≈ 39.7 µM)	16 (≈ 39.7 µM)	0.25 (≈ 0.62 µM)	77.4	0.25 (≈ 0.62 µM)	2 (≈ 4.96 µM)	16 (≈ 39.7 µM)	4 (≈ 9.92 µM)	0.25 (≈ 0.62 µM)	8 (≈ 19.8 µM)	0.25 (≈ 0.62 µM)	4 (≈ 9.92 µM)	16 (≈ 39.7 µM)	0.25 (≈ 0.62 µM)
CCO/N=C1\CN(c2c(F)cc3c(=O)c(C(=O)O)cn(CC)c3c2F)CCC1(C)N (stereo not drawn)	64 (≈ 152 µM)	4 (≈ 9.47 µM)	> 128	> 128	> 128	0.25 (≈ 0.592 µM)	592	0.25 (≈ 0.592 µM)	> 128	> 128	4 (≈ 9.47 µM)	0.25 (≈ 0.592 µM)	> 128	0.25 (≈ 0.592 µM)	0.25 (≈ 0.592 µM)	> 128	0.25 (≈ 0.592 µM)

From ChEMBL document CHEMBL1781961, “Synthesis and in vitro antibacterial activity of 7-(3-alkoxyimino-4-amino-4-methylpiperidin-1-yl) fluoroquinolone derivatives” (Eur J Med Chem, 2011)
